A selection: hits, their analogues and other compounds. The true share with any hit is near 29%.
CYP2C19 inh: blockers of cytochrome P450 2C19 activity – biochemical, luminescence, ADME assay, primary screen; P33261; CYP2C19 Supersomes, luciferin-H EGE luminescence, 30 min; inhibition, % at 5 µM; 96,000 compounds, 21% hits;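 active = CYP2C19 inhibition above a set limit at 5 µM in the primary screen, cut at about 50% in these data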;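 also: plate controls were negative control wells for no effect and 2.5 mM tranylcypromine positive control for full effect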
Target sequence (P33261 whole entry, looked up): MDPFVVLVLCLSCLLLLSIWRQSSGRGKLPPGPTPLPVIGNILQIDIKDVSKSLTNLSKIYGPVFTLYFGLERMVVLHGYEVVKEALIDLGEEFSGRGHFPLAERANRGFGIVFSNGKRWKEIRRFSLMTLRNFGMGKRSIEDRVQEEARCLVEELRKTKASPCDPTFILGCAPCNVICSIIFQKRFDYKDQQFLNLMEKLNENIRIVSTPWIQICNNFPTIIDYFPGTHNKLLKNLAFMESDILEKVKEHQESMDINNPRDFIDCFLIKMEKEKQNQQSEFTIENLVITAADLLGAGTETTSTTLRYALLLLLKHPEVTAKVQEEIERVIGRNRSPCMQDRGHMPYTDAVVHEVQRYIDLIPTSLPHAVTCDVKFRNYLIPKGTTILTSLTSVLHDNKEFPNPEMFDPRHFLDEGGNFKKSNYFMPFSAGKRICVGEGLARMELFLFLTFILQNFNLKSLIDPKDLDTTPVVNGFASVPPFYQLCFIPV
Ecoli WT expand: growth inhibitors of wild-type E. coli, primary screen, strain BW25113, expanded library, OD600; OD600 absorbance; growth inhibition, % at 100 µM; 98,000 compounds, 0.15% hits;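 active = growth inhibition above about 50% at one test dose, limit read from the data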;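 also: growth measured after 20 h incubation at 37 °C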
CYP2C9 inhib: blockers of cytochrome P450 2C9 activity – biochemical, luminescence, ADME assay, primary screen; P11712; CYP2C9 Supersomes, luciferin-H conversion; inhibition, % at 5 µM; 96,000 compounds, 20% hits; AID 777, 2007;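 active = blocking of liver enzyme CYP2C9 beyond about 50% at 5 µM, limit read from the data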
CYP2C19 activ: human CYP2C19 activators, primary screen, biochemical, luminescence; recombinant CYP2C19, luciferin-H EGE luminescence; active compounds read high; 0 = fully inhibited enzyme, 1 = untreated enzyme; activation factor at 5 µM; 96,000 tested, under 10 active; AID 1025, 2008;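 active = activation factor of at least 2 at 5 µM in the primary screen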;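 also: 0 = wells with 2.5 mM tranylcypromine and 1 = vehicle-only wells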
Ecoli tolC: growth inhibitors of E. coli tolC mutant, primary screen, strain BW25113 ΔtolC::kan, 384-well; OD615; growth inhibition, % at 10 µM (by protocol); 65,000 compounds, 2.2% hits;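 active = growth inhibition at or above a cutoff equal to the mean over every tested compound plus 3 SD, cut at about 60% in these data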;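 also: growth measured after 20 h incubation at 37 °C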
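Test system: E. coli BW25113 ΔtolC::kan bacteria; incubation: 37 °C, 20 h exposure; medium: LB broth supplemented with 50 µg/mL kanamycin; read-out basis: percent growth inhibition; signal: A615 absorbance measurement; compound: 10 µM final, single dose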
CYP2C9 activ: human CYP2C9 activators, primary screen, biochemical, luminescence | Cytochrome P450 2C9 (Homo sapiens), P11712 | recombinant CYP2C9, luciferin-H conversion; active compounds read high; factor 1 = untreated enzyme, 0 = blocked | activation factor at 5 µM | 96,000 compounds, 1.4% hits;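 active = activation factor of 2 or more for CYP2C9 at a 5 µM dose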;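 also: 0 = sulfaphenazole-blocked wells and 1 = vehicle-only wells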
Active calls of the source: *; · = no result shown.

SMILES | CYP2C19 inh | Ecoli WT expand | CYP2C9 inhib | CYP2C19 activ | Ecoli tolC | CYP2C9 activ
COc1ccccc1N1CCN(S(=O)(=O)c2cccc3nsnc23)CC1 | 43 | -2 | 12 | 0.6 | 19 | 0.9
Cc1ccc(C)c(N2CCN(C(c3ccncc3)c3nnnn3Cc3ccccc3)CC2)c1 (stereo not given) | 97* | 3 | 93* | 0 | 57 | 0.1
O=C(O)c1ccc2c(c1)ncn2C1CCCCCC1 | · | -1 | · | · | -7 | ·
COc1ccc(-c2c(C#N)c(N)nc3c2CCCC3)cc1OC | · | · | · | · | 2 | ·
COc1ccc(-c2nc3ccccc3s2)cc1O | 41 | 3 | 72* | 0.6 | 24 | 0.3
CC1CCN(C(=O)CSc2nc3ccccc3[nH]2)CC1 | 74* | 6 | 25 | 0.3 | -1 | 0.8
O=C(/C=C/c1cc([N+](=O)[O-])ccc1OC(F)F)NCc1ccc(F)cc1 | 34 | -18 | -7 | 0.7 | · | 1.1
COC(=O)C1=NN(c2ccccc2)C2(S1)SC(C(C)=O)=C(C)N2c1ccccc1 (stereo not given) | 24 | 4 | 58* | 0.8 | · | 0.4
COC(=O)CSc1ccc2nnc(-c3ccc(F)cc3)n2n1 | 4 | 2 | 50 | 1 | 1 | 0.5
O=C(CSc1nnc(-c2ccc(Cl)cc2Cl)n1C1CCCCC1)N1CCCC1 | 39 | -1 | 38 | 0.6 | · | 0.6
CC(=O)c1ccc(OCCCN2CCCCC2)cc1 | 66* | -2 | 69* | 0.3 | · | 0.3
O=C(Cn1ncc2c3ccccc3n(Cc3ccc(F)cc3)c2c1=O)N1CCN(c2ncccn2)CC1 | 99* | -5 | 95* | 0 | · | 0
Cc1cc(N)n2ncc(-c3cccc(Br)c3)c2n1 | 39 | 6 | 72* | 0.6 | 14 | 0.3
CSc1nnc2n(C3CCCCC3)c(=O)c3c4c(sc3n12)CCCC4 | 24 | · | 32 | 0.8 | -1 | 0.7
c1ccc(Cc2nnc3sc(-c4ccccn4)nn23)cc1 | 92* | 4 | 63* | 0.1 | 1 | 0.4
O=C(CSc1c2c(nc3cc(Cl)ccc13)CCCC2)NCc1ccco1 | 98* | 8 | 88* | 0 | · | 0.1
O=C(CN1CCSCC1)c1c[nH]c2ccccc12 | 64* | 13 | 37 | 0.4 | · | 0.6
CCOC(=O)Nc1ccc(S(=O)(=O)Nn2cnnc2)cc1 | 11 | -4 | 30 | 0.9 | -3 | 0.7
Cc1ccc(NC(=O)Cc2ccc3c(c2)CCCC3)cc1C | 42 | 6 | -30 | 0.6 | · | 1.3
COc1ccc(N2CCN(Cc3nc(N)nc(N4CCCc5ccccc54)n3)CC2)cc1 | 38 | 5 | 3 | 0.6 | 35 | 1
Cc1ccccc1C(=O)N=c1sccn1C | 93* | 7 | 22 | 0.1 | · | 0.8
COc1ccc(C(=O)NCCn2ccc3ccccc32)cc1OC | 38 | -3 | -12 | 0.6 | -2 | 1.1
CC(=O)N=C1SC2CS(=O)(=O)CC2N1c1ccccc1Cl (stereo not given) | 18 | -2 | 14 | 0.8 | -27 | 0.9
CCN(CC)C(=O)CSc1nnc(-c2ccccc2)n1-c1ccccc1 | 45 | 3 | 39 | 0.6 | -3 | 0.6
CCOC(=O)c1c(NC(=O)c2nn(CC)cc2Br)sc2c1CCCCC2 | 44 | -17 | 82* | 0.6 | 12 | 0.2
SMILES | CYP2C19 inh | Ecoli WT expand | CYP2C9 inhib | CYP2C19 activ | Ecoli tolC | CYP2C9 activ
OC1CC(c2ccco2)NC2(CCCCC2)C1 (stereo not given) | -18 | 1 | -26 | 1.2 | -8 | 1.3
CCC(C)[C@H](NC(=O)N1CCN(c2cccc(C(F)(F)F)c2)CC1)C(=O)OC (stereo not given in full) | 29 | 0 | -50 | 0.7 | · | 1.5
COc1ccnc(Oc2ccccc2)c1C(=O)N/C=N/OCc1ccc(F)cc1Cl | 66* | -6 | 56* | 0.3 | · | 0.4
CCNC(=O)NC(=O)CSc1ccc(NC(C)=O)cc1 | -2 | -9 | 0 | 1 | -12 | 1
O=C(c1cccs1)N1CCC(c2nc(-c3ccc(S(=O)(=O)N4CCOCC4)cc3)no2)CC1 | 18 | -6 | 62* | 0.8 | · | 0.4
CCCOc1ccccc1-n1sc2c(c1=S)-c1cc(OC)cc3c1N(C(=O)C3=O)C2(C)C | 62* | -13 | 80* | 0.4 | · | 0.2
CN(C)CCCNS(=O)(=O)c1cc(Cl)ccc1Cl | 17 | 3 | -10 | 0.8 | -22 | 1.1
CCCn1c(SCC(=O)c2cc(C)ccc2C)n[nH]c1=O | 10 | 11 | 13 | 0.9 | · | 0.9
Cc1nc2cc(NC(=O)N3CCN(c4ccccn4)CC3)ccc2o1 | -3 | 10 | 8 | 1 | -7 | 0.9
Cc1ccccc1C(=O)c1ccc2c(c1)n(C)c(=O)n2C | 76* | -1 | 74* | 0.2 | 3 | 0.3
CC(/C=N/N1CCN(c2ccccc2)CC1)=C\c1ccco1 | 56* | 0 | 23 | 0.4 | · | 0.8
COc1ccc(-c2c3c(=O)n(C)c(=O)n(C)c3c3nnc4ccccc4n23)cc1 | · | · | · | · | -4 | ·
Cn1nc(C(F)(F)F)c2cc(NC(=O)OCc3ccc(F)cc3)sc21 | 52* | 10 | -148 | 0.5 | · | 2.5*
CCC(=O)Nc1ccccc1C(=O)OCC(=O)c1ccc2ccccc2c1 | 90* | -16 | 69* | 0.1 | · | 0.3
COc1ccc(-n2cnnc2SCC(=O)NCc2cccs2)cc1 | 11 | 5 | 10 | 0.9 | · | 0.9
CSc1cc(C)n(-c2ccccc2)c(=S)c1C(C)=O | 14 | 7 | -2 | 0.9 | · | 1
Cc1c(C(=O)N2CCCCC2)sc(NC(=O)C2CC2)c1C#N | 54* | -3 | 56* | 0.5 | 6 | 0.4
CC(Sc1nc(-c2ccccc2)nc2c1COC(C)(C)C2)C(=O)N1CCOCC1 (stereo not given) | 46 | 3 | 27 | 0.5 | · | 0.7
COc1ccc(S(=O)(=O)n2nc(OC(=O)c3ccco3)cc2N)cc1 | 8 | -4 | 38 | 0.9 | -13 | 0.6
CCOC(=O)c1cc2sc(C)cc2n1C(C)C(=O)OCC (stereo not given) | 95* | 6 | 54* | 0 | 62* | 0.5
CCC(C)[C@H](Nc1nc(-c2ccccc2)nc2c1oc1ccccc12)C(=O)O (stereo not given in full) | 3 | 1 | 2 | 1 | · | 1
O=C(CSc1ncn(-c2ccccc2)n1)Nc1ccc2c(c1)OCO2 | 95* | 2 | 90* | 0.1 | -2 | 0.1
O=C(CCN1C(=O)C2C3C=CC(C3)C2C1=O)NC1CCCc2ccccc21 (stereo not given) | 21 | 2 | -32 | 0.8 | -16 | 1.3
CCCCC(CC)C(=O)NCCc1ccc(S(N)(=O)=O)cc1 (stereo not given) | 9 | -4 | 59* | 0.9 | -4 | 0.4

Assay outcomes as filed in PubChem BioAssay.
